Assay outcomes: PubChem BioAssay, several laboratories
Only some compounds are listed: those with a hit (about 5.1% of all), similar ones and a draw of the others.
APP 5'UTR act: activators of APP 5'UTR luciferase reporter, primary screen, SH-SY5Y cells. 190,000 tested, 1% active. SH-SY5Y APP 5'UTR luciferase reporter, luminescence; zero percent = DMSO vehicle wells. activation, % at 2 µM;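 active = activation above a set limit, based on mean plus 3 SD of controls, cut at about 140% in these data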
STAT1 act: STAT1 signaling activators, primary screen, cell-based, HTS, luciferase reporter. NIH 3T3 STAT1-luciferase reporter, IFN-gamma, luminescence; 100% = IFN-gamma alone, no compound. activation (% of control), % at 5.5 µM. 200,000 tested, 2.6% active. AID 932, 2007;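 active = activation above the screen-wide mean activation plus 3 SD, cut at about 130% in these data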;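 note: raw ratio to IFN-gamma control signal so 100% means no change and 0% no light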
STAT3 inh: IL-6 driven STAT3 reporter inhibitors, primary screen, U3A cells, luciferase, luminescence, MLSCN library; 190,000 tested, 0.89% active; inhibition, % at 5.5 µM; IL-6 STAT3-luciferase reporter; host cell line lacks STAT1;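 active = inhibition above the mean inhibition across all screened compounds plus 3 SD, cut at about 44% in these data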;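 note: 0% = DMSO only wells and 100% = 100 µM nifuroxazide control wells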
STAT3 act: IL-6 driven STAT3 reporter potentiators, primary screen, U3A cells, luciferase, luminescence, MLSCN library | IL-6 STAT3-luciferase reporter; 100% = signal with IL-6 EC80 alone | activation (% of control), % at 5.6 µM | 190,000 tested, 0.91% active | AID 871, 2007;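 active = activation above the screen-wide mean of compound activation plus 3 SD, cut at about 130% in these data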;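 note: 0% = background luminescence of wells with medium and substrate only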
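system = STAT3-luciferase reporter U3A cells | reagent = IL-6 stimulus at 33 ng/mL final | timing = 1 h compound pre-exposure, 6 h IL-6 stimulation, 37 °C | measured by = luminescence | evaluation = % activation versus median of IL-6-stimulated wells | control set = IL-6-only wells as 100% reference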
NF-kB expr up: activators of NF-kB expression in neurons, primary screen, cell-based, HTS; human neuronal cells, NF-kB reporter expression; active compounds read high; fold change at 12.5 µM; 190,000 tested, 1.6% active; AID 1239, 2008; in the data active = fold change above about 3.3
STAT1 inh: STAT1 signaling inhibitors, primary screen, cell-based, HTS, luciferase reporter; NIH 3T3 STAT1-luciferase reporter, IFN-gamma, luminescence; inhibition, % at 5.5 µM; 200,000 tested, 0.35% active; AID 920, 2007;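 active = inhibition above a set limit, the mean inhibition across all tested compounds plus 3 SD, cut at about 34% in these data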;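 note: 0% = IFN-gamma with DMSO and 100% = IFN-gamma with 300 µM nifuroxazide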
Starred values were filed as active, the others as inactive; / = no result shown.

SMILES	APP 5'UTR act	STAT1 act	STAT3 inh	STAT3 act	NF-kB expr up	STAT1 inh
CCOc1ccc2oc(=O)cc(C)c2c1	-8	133*	13	95	1.5	-36
C/C(CC(=O)NC1CCCCC1)=N\NC(=O)c1ccccn1	156*	130*	0	104	1	-34
Cn1ccnc1SCc1cn2cc(Br)ccc2n1	164*	117	43	68	2.3	-18
CC(C)(C)c1ccc(/C=C/C(=O)NC2=NCCS2)cc1	184*	98	28	79	1.9	3
O=C(NC1=NCCS1)C1COc2ccccc2O1 (stereo not given)	-2	29	99*	14	0.33	77*
CC(C)(C)c1ccc(/C=N/Nc2ccc(C(=O)O)cc2)cc1	55	34	88*	27	4.5*	74*
CCN(CC)CCNS(=O)(=O)c1ccc(C(=O)NN)cc1	24	95	8	93	1.1	6
Cc1sc2nc[nH]c(=S)c2c1-c1ccccc1	-5	99	10	97	0.97	-1
CCOC(=O)c1c(NC(=O)CC(C)C)sc(C(C)=O)c1C	-14	90	-2	105	5.9*	8
Oc1[nH]c2ccccc2c1N=Nc1ccccc1F	66	151*	-69	154*	4.1*	-58
CC(C)C(=O)NC(NC(=O)C(C)C)c1ccc([N+](=O)[O-])cc1	-13	98	2	99	1.2	1
CC(/C=N/Nc1nc(C)cc(=O)[nH]1)=C\c1ccccc1	12	109	22	88	1.2	-9
CCOc1ccc(NC(=O)COc2ccccc2)c([N+](=O)[O-])c1	78	148*	20	90	4.1*	-52
Cc1ccc(C(=O)Nc2ccc3c(c2)nc2n3CCSC2)cc1	169*	148*	20	86	5.4*	-53
Cc1nc2c(=O)n(C)c(=O)n(C)c2nc1Cl	-45	90	13	90	0.37	11
O=[N+]([O-])c1cc(Cl)cc(/C=N/Nc2nc3ccccc3s2)c1O	22	113	-29	128	1	-17
O=C(NCCc1ccccc1)c1noc2c1CCCCC2	100	140*	1	103	3.8*	-44
CN(C)c1ccc(N=C/C=C2\N(C)c3ccccc3C2(C)C)cc1	143*	125	1	101	1	-28
CN(C(=O)c1cc2sccc2n1C)C1CCCCC1	81	142*	3	101	2.7	-46
CCN(CC)C(=O)C1CCCN(c2ccccc2[N+](=O)[O-])C1 (stereo not given)	0	92	7	99	0.91	7
O=[N+]([O-])c1ccccc1NCCOc1ccccc1	93	129*	-5	104	1	-34
COC(=O)c1ccc(N/C=C/C(=O)c2ccc(OC)c(OC)c2)cc1	13	111	9	99	1.1	-12
O=c1c2ccccc2nc(SCc2ccncc2)n1CC1CCCO1 (stereo not given)	-13	94	-1	103	0.91	6
CN(Cc1ccccc1)c1ncc(C=O)s1	0	104	5	100	1	-6
O=[N+]([O-])c1ccc(C2Oc3ccccc3C3CC(c4ccccc4)=NN32)s1 (stereo not given)	124	93	-44	133*	8.8*	8
SMILES	APP 5'UTR act	STAT1 act	STAT3 inh	STAT3 act	NF-kB expr up	STAT1 inh
C/C(=C\C(=O)c1ccccc1)Nc1ccc(O)cc1	3	140*	6	95	4.5*	-44
N#C/C(=C/c1ccccc1)C(=O)NCc1ccccc1	0	100	-3	102	1	0
O=C(CSc1nc(-c2ccc(F)cc2)cs1)N1CCOCC1	31	129*	21	85	1.9	-30
Cc1cc(Cl)ccc1OCCCC(N)=O	-6	100	12	95	0.94	0
CCOC(=O)COc1ccc2c(C)cc(=O)oc2c1C(=O)c1ccccc1	-3	98	6	97	1	1
COc1ccc(S(=O)(=O)NCCOc2cccc3cccnc23)cc1OC	6	129*	-3	104	1.1	-31
COc1cc(CO)ccc1OCC(=O)Nc1ccc(Br)cc1	33	113	-34	133*	1.8	-18
COc1cc(C)c(Cl)cc1S(=O)(=O)NC1CC(C)(C)NC(C)(C)C1	20	98	8	99	0.98	0
Cc1ccc(Nc2nc(C)cs2)cc1	199*	130*	20	85	0.94	-35
CC1CCC/C(=N/Nc2nc3ccccc3s2)C1 (stereo not given)	140*	138*	6	100	1.3	-43
CCn1cnc2cc(NC(=O)c3ccco3)ccc21	53	135*	6	98	2.9	-33
Cc1ccc(-c2nn(-c3ccccc3)cc2C=O)o1	144*	143*	1	101	4.5*	-47
COc1ccccc1N1C(=O)S/C(=C\c2cc(C)n(C)c2C)C1=O	44	137*	12	95	1.7	-42
S=c1[nH]nc(-c2cc3c(s2)-c2ccccc2CC3)o1	24	118	-34	133	1.6	-19
CCOc1ccc(C(=S)N2CCN(C)CC2)cc1	7	103	4	105	0.98	-3
c1ccc(CCNc2ncnc3c2cnn3-c2ccccc2)cc1	135	140*	7	98	6.5*	-43
Oc1ccc(Cl)cc1-c1cc(-c2ccco2)[nH]n1	-12	111	-39	134*	1.6	-12
Clc1ccc(-n2nnc(-c3cccnc3Cl)n2)cn1	48	134*	/	/	1.8	-34
Cc1cccn2cc(CSc3ccccc3N)nc12	-3	139*	12	90	3.2	-65
COc1ccc(CCN2C(=O)CC(N3CCN(S(=O)(=O)c4ccccc4)CC3)C2=O)cc1OC (stereo not given)	13	97	0	106	0.97	1
CN1C(=O)/C(=C\C=C2/CCCN2C)N(C)C1=S	11	128	5	97	5.7*	-31
Cc1nn(-c2cccc([N+](=O)[O-])c2)c(N)c1-c1ccccc1	49	142*	0	108	3.2	-44
